{"data": "Experimental data collected from several papers", "target": "Mitogen-activated protein kinase kinase kinase 7 (MAP3K7, Homo sapiens, UniProt O43318)", "Sequence (O43318 1-606, as in one of the studies)": "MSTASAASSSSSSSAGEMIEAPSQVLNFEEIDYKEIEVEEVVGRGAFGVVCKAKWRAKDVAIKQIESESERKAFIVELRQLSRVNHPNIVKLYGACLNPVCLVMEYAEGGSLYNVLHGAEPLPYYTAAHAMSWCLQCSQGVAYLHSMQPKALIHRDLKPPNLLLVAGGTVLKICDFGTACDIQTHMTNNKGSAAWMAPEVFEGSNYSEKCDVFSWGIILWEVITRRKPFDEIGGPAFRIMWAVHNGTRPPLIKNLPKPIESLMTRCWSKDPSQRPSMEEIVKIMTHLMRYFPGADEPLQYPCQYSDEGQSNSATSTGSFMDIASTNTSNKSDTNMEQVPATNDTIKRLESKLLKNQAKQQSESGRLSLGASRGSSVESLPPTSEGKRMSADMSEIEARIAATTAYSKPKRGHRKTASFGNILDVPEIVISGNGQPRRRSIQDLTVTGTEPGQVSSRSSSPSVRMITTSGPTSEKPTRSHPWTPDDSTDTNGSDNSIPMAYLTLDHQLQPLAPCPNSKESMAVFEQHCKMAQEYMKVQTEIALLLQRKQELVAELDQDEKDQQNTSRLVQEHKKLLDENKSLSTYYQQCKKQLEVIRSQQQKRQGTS"}
{"Compound": "c1cnn2ncc(-c3ccnc(N4CCC45COC5)n3)c2c1", "effect on": "binding", "tested at": "1 µM", "remaining binding [%]": 51}
{"Compound": "Nc1ncc2c(n1)-c1c([nH]c3ccc(C#CC4CC4)cc13)CCCC2", "effect on": "binding", "method": "competition with immobilised ligand", "tested at": "1 µM", "remaining binding [%]": 89}
{"Compound": "CC(=O)N1CCC(c2ccc(C(=O)NC3=NCCN3)cc2C(F)(F)F)CC1", "effect on": "cell-free assay", "method": "competition with immobilised ligand", "tested at": "1 µM", "remaining binding [%]": 100}
{"Compound": "N[C@H]1CCN(c2nccc(-c3cnn4ncccc34)n2)C1", "effect on": "binding", "tested at": "1 µM", "remaining binding [%]": 100}
{"Compound": "Cc1cnc(Nc2ccc(C(=O)N3CCC(N4CCCC4)CC3)cc2)nc1-c1cc2ccccc2s1", "effect on": "binding", "method": "competition with immobilised ligand", "tested at": "1 µM", "remaining binding [%]": 7.3}
{"Compound": "CN(CCCC(F)(F)F)c1nccc(-c2cnn3ncccc23)n1", "effect on": "binding", "tested at": "1 µM", "remaining binding [%]": 85}
{"Compound": "Cc1noc([C@H]2C[C@@H](c3ccc(C(F)(F)F)cc3)CN(C(=O)N3CCS(=O)(=O)C3)C2)n1", "effect on": "cell-free assay", "method": "competition with immobilised ligand", "tested at": "1 µM", "remaining binding [%]": 100}
{"Compound": "O=C(NCC1CCOCC1)c1n[nH]cc1NC(=O)c1c(F)cccc1F", "effect on": "binding", "method": "competition with immobilised ligand", "tested at": "1 µM", "remaining binding [%]": 73}
{"Compound": "O=C(c1ccc(Nc2nccc(-c3cc4ccccc4s3)n2)cc1)N1CCC(N2CCCC2)CC1", "effect on": "binding", "method": "competition with immobilised ligand", "tested at": "1 µM", "remaining binding [%]": 7.2}
{"Compound": "CN(C)c1nccc(-c2cnn3ncccc23)n1", "effect on": "binding", "tested at": "1 µM", "remaining binding [%]": 97}
{"Compound": "C[C@@H](c1ccc(-n2cnc3c(N)ncnc32)cc1)N1CCc2nn(C)c(Cc3ccccc3)c2C1=O", "effect on": "binding", "method": "competition with immobilised ligand", "tested at": "0.1 µM", "remaining binding [%]": 32}
{"Compound": "FC(F)(F)Oc1cccc(-c2cnc3ccc(-c4ccncc4)nn23)c1", "effect on": "binding", "method": "competition with immobilised ligand", "tested at": "5 µM", "remaining binding [%]": 34}
{"Compound": "CC1=C(C#N)[C@@H](c2ccc3[nH]nc(C)c3c2)C(C#N)=C(c2ccc(Cl)cc2)N1", "effect on": "cell-free assay", "method": "competition with immobilised ligand", "tested at": "1 µM", "remaining binding [%]": 100}
{"Compound": "COc1ccnn2ncc(-c3ccnc(N(C)C)n3)c12", "effect on": "binding", "tested at": "1 µM", "remaining binding [%]": 75}
{"Compound": "C[C@@H](c1cccc(C#N)c1)n1cc(Cl)cc(C(N)=O)c1=N", "effect on": "cell-free assay", "method": "competition with immobilised ligand", "tested at": "1 µM", "remaining binding [%]": 100}
{"Compound": "COc1ncc2cc3ccccc3nc2c1C#N", "effect on": "cell-free assay", "method": "competition with immobilised ligand", "tested at": "5 µM", "remaining binding [%]": 92}
{"Compound": "O=C(c1ccc(Nc2ncc(Cl)c(-c3cc4ccccc4s3)n2)cc1)N1CCC(N2CCCC2)CC1", "effect on": "binding", "method": "competition with immobilised ligand", "tested at": "1 µM", "remaining binding [%]": 3.6}
{"Compound": "COc1cc(-c2cn(C3CCc4ccccc4N(CC(F)(F)F)C3=O)nn2)ccc1-n1ccc(C)n1 (stereo not shown)", "effect on": "cell-free assay", "method": "competition with immobilised ligand", "tested at": "1 µM", "remaining binding [%]": 86}
{"Compound": "COc1cnc(Nc2cccc(S(N)(=O)=O)c2)nc1N1CCN(c2ccccc2)C(=O)C1", "effect on": "binding", "method": "competition with immobilised ligand", "tested at": "1 µM", "remaining binding [%]": 74}
{"Compound": "C[C@@H]1CCN(c2nccc(-c3cnn4ncccc34)n2)C1", "effect on": "binding", "tested at": "1 µM", "remaining binding [%]": 81}
{"Compound": "NS(=O)(=O)c1cc(NC(=O)C2(c3ccccc3Cl)CC2)ccc1Oc1cccc(Cl)c1", "effect on": "cell-free assay", "method": "competition with immobilised ligand", "tested at": "1 µM", "remaining binding [%]": 98}
{"Compound": "CNC(=O)[C@@H]1CC[C@@H](n2c(-c3ccc4cnccc4c3)nc3ccc(C(=O)NCc4cccc(C(N)=O)c4)cc32)C1", "effect on": "binding", "method": "competition with immobilised ligand", "tested at": "1 µM", "remaining binding [%]": 100}
